According to paper PMC2800315 (Japanese Journal of Clinical Oncology, 2009):

Assay: Safety and tolerability, adverse events
Type: in vivo, Japanese patients
Procedure, shortened: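 Open-label 3+3 dose escalation with daily oral dosing up to 10 mg/day in 28-day cycles. Adverse events monitored throughout and graded by NCI CTCAE v3.0, recorded until 28 days after stopping. DLT: grade ≥3 haematologic or non-haematologic event, or grade ≥3 lab abnormality, within the first 4 weeks and suspected drug-related. Antiemetic and anti-hyperlipidaemia therapy allowed.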

[1] = 2.5 mg/day (n = 3), G1/2, all courses
[2] = 2.5 mg/day (n = 3), G3/4, all courses
[3] = 5 mg/day (n = 3), G1/2, all courses
[4] = 5 mg/day (n = 3), G3/4, all courses

Compound: CO[C@H]1C[C@@H]2CC[C@@H](C)[C@@](O)(O2)C(=O)C(=O)N2CCCC[C@H]2C(=O)O[C@H]([C@H](C)C[C@@H]2CC[C@@H](OCCO)[C@H](OC)C2)CC(=O)[C@H](C)/C=C(\C)[C@@H](O)[C@@H](OC)C(=O)[C@H](C)C[C@H](C)/C=C/C=C/C=C/1C [RAD001, everolimus]
- Number of patients with adverse event: Anemia [1]: 0
- Number of patients with adverse event: Anorexia [1]: 1
- Number of patients with adverse event: Diarrhea [1]: 0
- Number of patients with adverse event: Elevated ALT or AST [1]: 2
- Number of patients with adverse event: Fatigue [1]: 0
- Number of patients with adverse event: Glucose tolerance impaired [1]: 0
- Number of patients with adverse event: Hemorrhage [1]: 0
- Number of patients with adverse event: Hyperglycemia [1]: 0
- Number of patients with adverse event: Hypertension [1]: 1
- Number of patients with adverse event: Leukopenia [1]: 1
- Number of patients with adverse event: Mucosal inflammation [1]: 0
- Number of patients with adverse event: Nausea [1]: 1
- Number of patients with adverse event: Neutropenia [1]: 1
- Number of patients with adverse event: Pneumonitis [1]: 0
- Number of patients with adverse event: Rash [1]: 0
- Number of patients with adverse event: Stomatitis [1]: 1
- Number of patients with adverse event: Thrombocytopenia [1]: 0
- Number of patients with adverse event: Weight decreased [1]: 1
- Number of patients with adverse event: Anemia [2]: 0
- Number of patients with adverse event: Anorexia [2]: 0
- Number of patients with adverse event: Diarrhea [2]: 0
- Number of patients with adverse event: Elevated ALT or AST [2]: 0
- Number of patients with adverse event: Fatigue [2]: 0
- Number of patients with adverse event: Glucose tolerance impaired [2]: 0
- Number of patients with adverse event: Hemorrhage [2]: 0
- Number of patients with adverse event: Hyperglycemia [2]: 0
- Number of patients with adverse event: Hypertension [2]: 0
- Number of patients with adverse event: Leukopenia [2]: 0
- Number of patients with adverse event: Mucosal inflammation [2]: 0
- Number of patients with adverse event: Nausea [2]: 0
- Number of patients with adverse event: Neutropenia [2]: 0
- Number of patients with adverse event: Pneumonitis [2]: 0
- Number of patients with adverse event: Rash [2]: 0
- Number of patients with adverse event: Stomatitis [2]: 0
- Number of patients with adverse event: Thrombocytopenia [2]: 0
- Number of patients with adverse event: Weight decreased [2]: 0
- Number of patients with adverse event: Anemia [3]: 0
- Number of patients with adverse event: Anorexia [3]: 2
- Number of patients with adverse event: Diarrhea [3]: 2
- Number of patients with adverse event: Elevated ALT or AST [3]: 0
- Number of patients with adverse event: Fatigue [3]: 1
- Number of patients with adverse event: Glucose tolerance impaired [3]: 1
- Number of patients with adverse event: Hemorrhage [3]: 0
- Number of patients with adverse event: Hyperglycemia [3]: 0
- Number of patients with adverse event: Hypertension [3]: 0
- Number of patients with adverse event: Leukopenia [3]: 2
- Number of patients with adverse event: Mucosal inflammation [3]: 0
- Number of patients with adverse event: Nausea [3]: 0
- Number of patients with adverse event: Neutropenia [3]: 0
- Number of patients with adverse event: Pneumonitis [3]: 1
- Number of patients with adverse event: Rash [3]: 1
- Number of patients with adverse event: Stomatitis [3]: 0
- Number of patients with adverse event: Thrombocytopenia [3]: 2
- Number of patients with adverse event: Weight decreased [3]: 0
- Number of patients with adverse event: Anemia [4]: 0
- Number of patients with adverse event: Anorexia [4]: 0
- Number of patients with adverse event: Diarrhea [4]: 0
- Number of patients with adverse event: Elevated ALT or AST [4]: 0
- Number of patients with adverse event: Fatigue [4]: 0
- Number of patients with adverse event: Glucose tolerance impaired [4]: 0
- Number of patients with adverse event: Hemorrhage [4]: 0
- Number of patients with adverse event: Hyperglycemia [4]: 0
- Number of patients with adverse event: Hypertension [4]: 0
- Number of patients with adverse event: Leukopenia [4]: 0
- Number of patients with adverse event: Mucosal inflammation [4]: 0
- Number of patients with adverse event: Nausea [4]: 0
- Number of patients with adverse event: Neutropenia [4]: 0
- Number of patients with adverse event: Pneumonitis [4]: 0
- Number of patients with adverse event: Rash [4]: 0
- Number of patients with adverse event: Stomatitis [4]: 0
